We go through 23 compounds from ChEMBL document CHEMBL4130474, “Spirotriazoline oxindoles: A novel chemical scaffold with in vitro anticancer properties” (Eur J Med Chem, 2017).

The subject of one data set is MCF7. Briefly: Antiproliferative activity in human MCF7 cells incubated for 72 hrs by MTT assay. The class given is functional, cell-based. To be noted: MCF7, 72 h. The procedure, abridged:
(§1)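 Cells grown in RPMI 1640 with 10% FBS, penicillin/streptomycin; seeded at 2 × 10⁵ cells/mL, allowed to adhere 24 h, then exposed 72 h to compounds diluted in medium from DMSO stocks. MTT added after medium change, 3 h, formazan dissolved in DMSO, absorbance at 570 nm. Triplicate wells, at least 3 independent experiments; IC50 by non-linear regression.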

The subject of the next data set is MDA-MB-231. Briefly: Antiproliferative activity in human MDA-MB-231 cells incubated for 72 hrs by MTT assay. To be noted: MDA-MB-231, 72 h. The class given is functional, cell-based. The procedure, abridged:
as §1

The subject of another data set is HEK-293T. Briefly: Antiproliferative activity in human HEK293T cells incubated for 72 hrs by MTT assay. The class given is cell-based. The procedure, abridged: as §1
A short description of data set [1]: Selectivity index, ratio of IC50 for antiproliferative activity in HEK293T cells to IC50 for antiproliferative activity in human MCF7 cells. To be noted: HEK293T cells versus MCF7 cells, read-out: Ratio IC50. The class given is toxicity, cell-based. A digest of the protocol: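 Ratio of HEK 293T IC50 to MCF-7 IC50 from 72 h MTT assays.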
In data set [2] the test system is HCT-116. Briefly: Antiproliferative activity in p53 (+/+) human HCT116 cells incubated for 72 hrs by MTS assay. Particulars: HCT-116, 72 h. The class given is functional, cell-based. A digest of the protocol: (§2)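 HCT116 p53(+/+) or p53(−/−) seeded at 1 × 10⁵ cells/mL, adhered 24 h, then treated 72 h with compounds diluted from DMSO stocks. Viability by MTS (CellTiter96 AQueous) with absorbance at 490 nm. Duplicate wells, three independent experiments; IC50 by non-linear regression.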

Data set [3] deals with HCT-116. In words: Antiproliferative activity in p53 (-/-) human HCT116 cells incubated for 72 hrs by MTS assay. The class given is functional, cell-based. To be noted: HCT-116, 72 h. The procedure, abridged:
as §2

Data set [4] is described as follows: Selectivity index, ratio of IC50 for antiproliferative activity in HEK293T cells to IC50 for antiproliferative activity in human p53 (+/+) human HCT116 cells. The class given is toxicity, cell-based. Particulars: HEK293T cells versus p53 (+/+) HCT116 cells, read-out: Ratio IC50.
Data set [5] can be described thus: Selectivity index, ratio of IC50 for antiproliferative activity in HEK293T cells to IC50 for antiproliferative activity in human p53 (-/-) human HCT116 cells. The class given is toxicity, cell-based. Particulars: HEK293T cells versus p53 (-/-) HCT116 cells, read-out: Ratio IC50.

pIC50: −log10 of the molar value.

Turning to `O=C1Nc2ccccc2C12N(c1ccc(Cl)cc1)N=C(c1ccccc1)N2c1ccc(Cl)cc1` (centres undefined), the negative logarithm of the IC50 (pIC50) in the data set with MCF7 is 5.00; in the data set with MDA-MB-231, 5.05; in the data set on HEK-293T, 4.80; with HCT-116 [2] it was 4.73; in the data set with HCT-116 [3], 4.73. Also, the selectivity ratio in data set [1], in data set [4] and in data set [5] was < 2 in each case.
As for `O=C1Nc2c(Cl)cccc2[C@]12[C@@H](c1ccccc1)C(c1ccccc1)=NN2c1ccccc1`, the negative logarithm of the IC50 (pIC50) is 4.65 with MCF7, 4.77 in the data set on MDA-MB-231 and < 4.00 with HEK-293T. Moreover, in data set [1], the selectivity ratio was > 4.5.
Consider `O=C1Nc2ccccc2[C@]12[C@@H](c1ccccc1)C(c1ccccc1)=NN2c1ccccc1`, for which the negative logarithm of the IC50 (pIC50) in the data set on MCF7 is < 4.00.
With `O=C1Nc2ccccc2C12N(c1cccc(Cl)c1)N=C(c1ccccc1)N2c1ccc(Cl)cc1` (centres undefined), the pIC50 in the data set with MCF7 was 4.85; with MDA-MB-231, 4.80; in the data set on HEK-293T it was 4.81; in the data set on HCT-116 [2], 4.70; in the data set on HCT-116 [3], 4.73. The selectivity ratio in data set [1], in data set [4] and in data set [5] was < 2 in each case.
For the compound `O=C1Nc2ccccc2C12N(c1ccccc1Cl)N=C(c1cccc(Cl)c1)N2c1ccc(Cl)cc1` (centres undefined), the negative logarithm of the IC50 (pIC50) in the data set with MCF7 was 4.88; in the data set on MDA-MB-231, 4.84; in the data set on HEK-293T, 4.46; with HCT-116 [2], 4.60; in the data set with HCT-116 [3], 4.46. For the same compound, the selectivity ratio was 2.7 in data set [1], < 2 in data set [4] and < 2 in data set [5].
Regarding `COc1ccc(C2=NN(c3ccccc3)C3(C(=O)Nc4ccc(Br)cc43)N2c2cccc(Cl)c2)cc1` (centres undefined), the pIC50 in the data set with MCF7 is 4.91; with MDA-MB-231 it was 4.85; in the data set with HEK-293T it was 4.59; in the data set with HCT-116 [2] it was 4.65; in the data set with HCT-116 [3], 4.59. Also, the selectivity ratio in data set [1], in data set [4] and in data set [5] was < 2 in each case.
Consider `O=C1Nc2ccccc2C12N(c1ccccc1)N=C(c1ccccc1)N2c1ccccc1` (centres undefined), for which the pIC50 in the data set with MCF7 is 4.44; in the data set on MDA-MB-231, 4.63.
For `O=C1Nc2ccc(Br)cc2[C@]12[C@@H](c1cccc(Cl)c1)C(c1ccccc1)=NN2c1ccccc1`, in that order: 5.00 and 4.90.
In the case of `O=C1Nc2ccc(Cl)cc2C12N(c1ccccc1)N=C(c1ccccc1)N2c1ccccc1` (centres undefined), the pIC50 with MCF7 is 4.72; in the data set with MDA-MB-231, 4.93; with HEK-293T it was 4.49; in the data set on HCT-116 [2], 4.67; in the data set on HCT-116 [3], 4.66. Also, the selectivity ratio in data set [1], in data set [4] and in data set [5] was < 2 each time.
Take `O=C1Nc2ccc(Br)cc2C12N(c1ccccc1)N=C(c1ccc(Cl)cc1)N2c1cccc(Cl)c1` (centres undefined): the pIC50 in the data set on MCF7 is 5.00; in the data set on MDA-MB-231, 4.84; in the data set with HEK-293T, 4.69; in the data set with HCT-116 [2] it was 4.97; in the data set on HCT-116 [3], 4.97. For the same compound, the selectivity ratio in data set [1], in data set [4] and in data set [5] was < 2 throughout.
Turning to `O=C1Nc2ccc(Cl)cc2[C@]12[C@@H](c1ccccc1)C(c1ccccc1)=NN2c1ccccc1`, in the data set on MCF7, the pIC50 was 4.42.
Take `COc1ccc(C2=N[C@@H](c3ccc(Cl)cc3)[C@@H](c3ccc(Cl)cc3)N2C(=O)N2CCNC(=O)C2)c(OC(C)C)c1` [NUTLIN-3]: the negative logarithm of the IC50 (pIC50) in the data set on HCT-116 [3] was 4.32.
As for `O=C1Nc2ccc(Br)cc2C12N(c1ccc(Cl)cc1)N=C(c1ccccc1)N2c1cccc(Cl)c1` (centres undefined), the negative logarithm of the IC50 (pIC50) in the data set with MCF7 was 4.94; in the data set with MDA-MB-231 it was 4.82; in the data set on HEK-293T it was 4.79; with HCT-116 [2] it was 4.82; with HCT-116 [3], 4.76. Further, the selectivity ratio in data set [1], in data set [4] and in data set [5] was < 2 each time.
`O=C1Nc2ccccc2C12N(c1ccccc1)N=C(c1ccc(Cl)cc1)N2c1ccc(Cl)cc1` (centres undefined): the pIC50 with MCF7 was 4.96; with MDA-MB-231, 5.09; in the data set on HEK-293T, 4.64; with HCT-116 [2], 4.77; in the data set on HCT-116 [3], 4.73. Further, the figures for the selectivity ratio in data set [1], in data set [4] and in data set [5] were 2.1, < 2 and < 2, respectively.
In the case of `O=C1Nc2ccccc2C12N(c1ccccc1)N=C(c1ccccc1)N2c1ccc(F)c(Cl)c1` (centres undefined), the pIC50 in the data set on MCF7 is 4.71; in the data set with MDA-MB-231, 4.49.
With `O=C1Nc2ccccc2C12N(c1ccccc1)N=C(c1ccccc1)N2c1cccc(Cl)c1` (centres undefined), the pIC50 in the data set on MCF7 is 4.86; in the data set with MDA-MB-231 it was 4.90; with HEK-293T, 4.59; in the data set on HCT-116 [2] it was 4.70; with HCT-116 [3], 4.66. Besides, the selectivity ratio in data set [1], in data set [4] and in data set [5] was < 2 throughout.
As for `O=C1Nc2ccccc2C12N(c1ccccc1)N=C(c1cccc(Cl)c1)N2c1ccc(Cl)cc1` (centres undefined), the negative logarithm of the IC50 (pIC50) is 4.88 with MCF7; 4.94 in the data set on MDA-MB-231; 4.69 in the data set on HEK-293T; 4.76 in the data set on HCT-116 [2]; 4.79 in the data set on HCT-116 [3]. The selectivity ratio in data set [1], in data set [4] and in data set [5] was < 2 each time.
With `O=C1Nc2ccccc2C12N(c1ccccc1Cl)N=C(c1ccccc1)N2c1ccc(Cl)cc1` (centres undefined), the pIC50 is 4.55 with MCF7 and 4.61 with MDA-MB-231.
`O=C1Nc2ccc(Br)cc2C12N(c1ccccc1)N=C(c1cccc(Cl)c1)N2c1cccc(Cl)c1` (centres undefined): the pIC50 in the data set on MCF7 is 5.10; in the data set with MDA-MB-231, 4.99; with HEK-293T, 4.90; with HCT-116 [2] it was 4.90; in the data set on HCT-116 [3], 4.89. In addition, the selectivity ratio in data set [1], in data set [4] and in data set [5] was < 2 in each case.
For `O=C1Nc2ccc(Br)cc2C12N(c1cccc(Cl)c1)N=C(c1ccccc1)N2c1cccc(Cl)c1` (centres undefined), the pIC50 was 5.01 in the data set with MCF7; 4.97 in the data set with MDA-MB-231; 4.77 in the data set on HEK-293T; 4.92 with HCT-116 [2]; 4.88 with HCT-116 [3]. Besides, the selectivity ratio in data set [1], in data set [4] and in data set [5] was < 2 in each case.
With `O=C1Nc2ccc(Br)cc2C12N(c1ccccc1Cl)N=C(c1ccccc1)N2c1cccc(Cl)c1` (centres undefined), the pIC50 is 4.99 with MCF7; 4.93 in the data set with MDA-MB-231; 4.68 with HEK-293T; 4.67 with HCT-116 [2]; 4.50 in the data set on HCT-116 [3]. The selectivity ratio in data set [1], in data set [4] and in data set [5] was < 2 in each case.
For the compound `O=C1Nc2ccc(Br)cc2C12N(c1cccc(Cl)c1)N=C(c1cccc(Cl)c1)N2c1cccc(Cl)c1` (centres undefined), the negative-log IC50 (pIC50) is 5.16 in the data set on MCF7; 5.15 in the data set with MDA-MB-231; 5.05 in the data set on HEK-293T; 4.99 in the data set on HCT-116 [2]; 5.05 with HCT-116 [3]. Further, the selectivity ratio in data set [1], in data set [4] and in data set [5] was < 2 each time.
As to `O=C1Nc2c(Br)cccc2C12N(c1ccccc1)N=C(c1ccccc1)N2c1ccccc1` (centres undefined), the pIC50 in the data set with MCF7 was 4.66; in the data set with MDA-MB-231 it was 4.63.
